In PubChem BioAssay AID504449 (Broad Institute, 2011):
Results filed as inconclusive are left out. Activity calls are given as the source filed them.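 The calls were made as follows: active = compounds lowering viability signal with fitted half-maximal potency within ten times the top dose, in every repeat run; inconclusive = repeat runs disagree, or weak flat or poorly fitted curves; inactive = every run inactive, including flat or rising signals.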

How the values were obtained:
[1] = viability loss in HMLE_shECad cells, dose response, cell-based, CellTiter-Glo luminescence, powder samples, set 4 (AID 504449); conditions: HMLE_shECad breast CSC viability, CellTiter-Glo, 72 h; at 30 µM (top of the series)
Summary of the method: (§1)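 System – HMLE_shECad breast CSC model cells · Input – 2000 cells per well · Medium – serum-free CSC medium · Dosing – 100 nL compound per well, added by pin transfer · Schedule – ≥4 h cell settling at 37 °C, ~70-74 h compound exposure · Measured by – CellTiter-Glo luminescence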

[2] = test system: HMLE_shECad breast CSC viability, CellTiter-Glo, 72 h; assay: as above
Summary of the method: as §1

Q: With `O=C(c1ccc(COc2ccccc2)o1)N1CCOCC1` as the compound, how does the activity change, negative = inhibition [1] read?
A: 2% (inactive)

Q: With `CC(C)c1ccc(/C=C/C(=O)Nc2nncs2)cc1` as the compound, how does the AC50 [2] read?
A: 13.6 µM

Q: Which activity change, negative = inhibition [1] does the source give for `O=C(Nc1ccccn1)c1ccc(COc2ccccc2)o1` here?
A: -28.5% (inactive)

Q: For `O=C(COc1ccc2ccccc2c1Br)N/N=C/c1ccc[nH]1`, which AC50 [2] is on record?
A: 1.11 µM

Q: With `CC(C)c1ccc(/C=C/C(=O)N(C)Cc2ccccc2)cc1` as the compound, how does the AC50 [2] read?
A: 19.2 µM

Q: For `COc1ccccc1OCC(=O)N/N=C/c1ccc[nH]1`, which activity change, negative = inhibition [1] is on record?
A: 9.18% (inactive)

Q: For `O=C(COc1ccc(Br)cc1)N/N=C/c1ccc[nH]1`, which AC50 [2] is on record?
A: 15.3 µM

Q: For `O=C(CSc1cc(Cl)ccc1Cl)N/N=C/c1ccc[nH]1`, which AC50 [2] is on record?
A: 2.27 µM

Q: For `Cc1csc(NC(=O)c2ccc(COc3ccccc3C#N)o2)n1`, which AC50 [2] is on record?
A: 0.917 µM

Q: With `Cc1ccc(/C=C/C(=O)NC2=NCCS2)cc1` as the compound, how does the AC50 [2] read?
A: 16 µM

Q: With `Cc1csc(NC(=O)c2ccc(COc3cccc(Cl)c3)o2)n1` as the compound, how does the AC50 [2] read?
A: 0.572 µM

Q: With `O=C(/C=C/c1cccc(Cl)c1)NC1=NCCS1` as the compound, how does the AC50 [2] read?
A: 15 µM

Q: Which activity change, negative = inhibition [1] does the source give for `O=C(/C=C/c1ccc(C(F)(F)F)cc1)NC1=NCCS1` here?
A: -1.72% (inactive)

Q: Which AC50 [2] does the source give for `Cc1csc(NC(=O)c2ccc(COc3ccccc3C(F)(F)F)o2)n1` here?
A: 0.065 µM

Q: Which AC50 [2] does the source give for `Cc1csc(NC(=O)c2ccc(COc3cccc(C#N)c3)o2)n1` here?
A: 2.07 µM

Q: With `Cc1csc(NC(=O)c2ccc(COc3ccccc3OC(F)(F)F)o2)n1` as the compound, how does the AC50 [2] read?
A: 0.24 µM

Q: For `CC(C)c1ccc(/C=C/C(=O)N2CCOCC2)cc1`, which activity change, negative = inhibition [1] is on record?
A: 17.8% (inactive)

Q: With `CC(C)(C)c1ccc(C2CC2C(=O)N/N=C/c2ccc[nH]2)cc1` (stereo not given) as the compound, how does the AC50 [2] read?
A: 0.787 µM

Q: For `Cc1csc(NC(=O)c2ccc(COc3cccc(F)c3)o2)n1`, which AC50 [2] is on record?
A: 10.1 µM

Q: Which AC50 [2] does the source give for `Cc1csc(NC(=O)c2ccc(COc3ccc(Cl)cc3)o2)n1` here?
A: 2.82 µM

Q: Which activity change, negative = inhibition [1] does the source give for `CC(C)c1ccc(/C=C/C(=O)NCc2ccccc2)cc1` here?
A: -6.44% (inactive)

Q: Which AC50 [2] does the source give for `CC(C)c1ccc(/C=C/C(=O)Nc2ccccn2)cc1` here?
A: 25.5 µM

Q: With `Cc1cccc(OCC(=O)N/N=C/c2ccc[nH]2)c1C` as the compound, how does the AC50 [2] read?
A: 24.6 µM

Q: For `O=C(N/N=C/c1ccc[nH]1)C1COc2cc3ccccc3cc2O1` (stereo not given), which AC50 [2] is on record?
A: 4.2 µM

Q: For `O=C(NC1=NCCS1)/C(F)=C/c1ccccc1`, which activity change, negative = inhibition [1] is on record?
A: 10.8% (inactive)

Q: Which activity change, negative = inhibition [1] does the source give for `O=C(COc1c(Cl)cc(Cl)cc1Cl)N/N=C/c1ccn[nH]1` here?
A: 6.67% (inactive)

Q: Which activity change, negative = inhibition [1] does the source give for `O=C(COc1ccc(Cl)cc1Cl)N/N=C/c1ccn[nH]1` here?
A: 1.84% (inactive)

Q: With `O=S(=O)(/C=C/c1ccccc1)NC1=NCCS1` as the compound, how does the activity change, negative = inhibition [1] read?
A: 14.4% (inactive)

Q: With `CC(C)c1ccc(/C=C/C(=O)Nc2nccs2)cc1` as the compound, how does the AC50 [2] read?
A: 3.54 µM

Q: Which activity change, negative = inhibition [1] does the source give for `COc1cccc(/C=C/C(=O)NC2=NCCS2)c1` here?
A: -21% (inactive)

Q: For `Cc1csc(NC(=O)c2ccc(COc3cccc(OC(F)(F)F)c3)o2)n1`, which AC50 [2] is on record?
A: 0.439 µM

Q: Which AC50 [2] does the source give for `COc1cccc(OCc2ccc(C(=O)Nc3nc(C)cs3)o2)c1` here?
A: 0.081 µM

Q: Which AC50 [2] does the source give for `COc1ccccc1OCc1ccc(C(=O)Nc2nc(C)cs2)o1` here?
A: 1.63 µM

Q: For `Cc1csc(NC(=O)c2ccc(COc3ccccc3Cl)o2)n1`, which AC50 [2] is on record?
A: 0.045 µM

Q: For `Cc1ccc2cc(C(=O)NC3=NCCS3)n(C)c2c1`, which activity change, negative = inhibition [1] is on record?
A: -17.3% (inactive)

Q: Which AC50 [2] does the source give for `O=C(N/N=C/c1ccc[nH]1)C1CC1c1ccccc1` (stereo not given) here?
A: 12.9 µM

Q: Which activity change, negative = inhibition [1] does the source give for `Cc1csc(NC(=O)c2ccc(CO)o2)n1` here?
A: -1.83% (inactive)

Q: For `O=C(N/N=C/c1ccn[nH]1)c1cc2ccccc2o1`, which activity change, negative = inhibition [1] is on record?
A: 26.2% (inactive)

Q: Which AC50 [2] does the source give for `O=C(Nc1nc2cccc(Cl)c2s1)c1ccc(COc2ccccc2)o1` here?
A: 4.49 µM

Q: With `Cc1csc(NC(=O)c2ccc(COc3ccc(OC(F)(F)F)cc3)o2)n1` as the compound, how does the AC50 [2] read?
A: 3.16 µM

Q: For `Cc1csc(NC(=O)c2ccc(COc3ccccc3F)o2)n1`, which AC50 [2] is on record?
A: 0.019 µM

Q: For `Cc1csc(NC(=O)c2ccc(COc3ccc(C#N)cc3)o2)n1`, which AC50 [2] is on record?
A: 11.5 µM

Q: For `C/C(=C\c1ccccc1)C(=O)NC1=NCCS1`, which activity change, negative = inhibition [1] is on record?
A: 8.28% (inactive)

Q: With `COc1ccc(OCc2ccc(C(=O)Nc3nc(C)cs3)o2)cc1` as the compound, how does the AC50 [2] read?
A: 29.4 µM

Q: With `Cc1cc(C)c(/C=N/NC(=O)COc2c(Cl)cc(Cl)cc2Cl)[nH]1` as the compound, how does the activity change, negative = inhibition [1] read?
A: -14.5% (inactive)

Q: With `O=C(Nc1nccs1)c1ccc(COc2ccccc2)o1` as the compound, how does the activity change, negative = inhibition [1] read?
A: 6.69% (inactive)

Q: For `Cc1csc(NC(=O)c2ccc(COc3ccc(F)cc3)o2)n1`, which AC50 [2] is on record?
A: 5.65 µM

Q: For `CC(C)c1ccc(/C=C/C(=O)Nc2nccn2C)cc1`, which AC50 [2] is on record?
A: 4.65 µM

Q: Which AC50 [2] does the source give for `Cc1csc(NC(=O)c2ccc(COc3ccc(C(F)(F)F)cc3)o2)n1` here?
A: 2.01 µM

Q: Which AC50 [2] does the source give for `Cc1ccc(C)c(OCC(=O)N/N=C/c2ccc[nH]2)c1` here?
A: 9.05 µM

Q: For `C(=C\c1ccccc1)/CNC1=NCCS1`, which activity change, negative = inhibition [1] is on record?
A: 10.6% (inactive)

Q: Which AC50 [2] does the source give for `Cc1csc(NC(=O)c2ccc(COc3cccc(C(F)(F)F)c3)o2)n1` here?
A: 1.57 µM

Q: With `CC[C@@H](C(=O)O)C1CC[C@H](C)C([C@@H](C)[C@H](O)[C@H](C)C(=O)[C@H](CC)C2O[C@]3(C=C[C@@H](O)[C@]4(CC[C@@](C)(C5CC[C@](O)(CC)[C@H](C)O5)O4)O3)[C@H](C)C[C@@H]2C)O1` (stereo not given in full) as the compound, how does the AC50 [2] read?
A: 0.01 µM

Q: For `Cn1ccnc1NC(=O)c1ccc(COc2ccccc2)o1`, which activity change, negative = inhibition [1] is on record?
A: -15.5% (inactive)

Q: With `O=C(COc1ccc(Cl)cc1Br)N/N=C/c1ccc[nH]1` as the compound, how does the AC50 [2] read?
A: 3.16 µM
